# Reference: PubChem BioAssay
# Active and inactive are the calls of the source.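 Rule for the calls, unless noted: active = viability at or under a set limit in both replicates, limit being median viability minus 3 SD (cut at about 48% in these data, passing the limit was not always enough); inconclusive = at or under the limit in just one replicate; inactive = at or above the limit in both replicates.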
# How the values were obtained:
# [1] = HUVEC growth inhibition – cell-based, human, primary screen (AID 575;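 active = viability at or below 30% in both replicate assays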;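 note: 100% = median of untreated cell wells with 0.1% DMSO on each plate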); conditions: HUVEC proliferation, CellTiter-Glo luminescence, 72 h; at 10 µM; stronger effect = lower value
# Summary of the method: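 System: primary human umbilical vein endothelial cells; Quantity: 1250 endothelial cells in each well; Buffer or medium: supplemented EBM, 2% fetal bovine serum; Doses: one dose, 10 µM final, 0.1% DMSO; Incubation: 72 h compound incubation; Technique: ATP-based CellTiter-Glo luminescent read; Evaluation: percent of median DMSO-control luminescence; Controls: vehicle and MePR control wells.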
# [2] = H69AR cell proliferation blockers – human, duplicate replicates, primary screen (AID 580); conditions: H69AR lung tumor cells viability, ATP luminescence, 72 h; at 10 µM; stronger effect = lower value;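 note: 100% = mean luminescence of untreated wells and 0% = no signal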
# [3] = MRP1 drug-resistance reversers in H69AR cells – cell-based, doxorubicin co-treatment, pilot screen (AID 601;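 active = viability loss from added drug above about 55%, and viability with drug at most 40%, in both replicates, limit read from the data, passing the limit was not always enough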); conditions: CellTiter-Glo, 72 h, at 10 µM; for differential viability (reversal): stronger effect = higher value
# [4] = yeast transport mutant growth inhibition pilot in 384-well plates, post-Golgi transport modulator project (AID 636; in the data active = inhibition above about 31%); conditions: absorbance 615 nm, about 18 h, stronger effect = higher value
# [5] = growth suppression of yeast trafficking mutant, preliminary HTS, modulators of trafficking downstream of Golgi apparatus project, 1536-format plate, OD 615 nm (AID 637; in the data active = inhibition above about 30%); conditions: yeast transport mutant growth, absorbance 615 nm, 18 h; stronger effect = higher value
# [6] = H69AR cells + 2 uM doxorubicin, measured here: viability with 2 uM doxorubicin, stronger effect = lower value
# [7] = H69AR cells, compound alone cytotoxicity
Structure (SMILES),viability [1],viability [2],differential viability (reversal) ([3]; H69AR cells + 2 uM doxorubicin),"viability [3, 6]","viability [3, 7]",inhibition [4],inhibition [5]
CCCC(=O)Nc1ccc(NC(=O)c2cccs2)cn1,95.9% (inactive),87.8% (inactive),5.45% (inactive),82.3%,87.8%,-2.99% (inactive),-2.86% (inactive)
C=CCn1c(SCC(=O)NCC2CCCO2)nnc1C1CCCCC1 (stereo not given),104% (inactive),97.5% (inactive),9.64% (inactive),87.8%,97.5%,-6.88% (inactive),-0.32% (inactive)
CC(OC1=CC(=O)CCC1)C(=O)c1ccccc1 (stereo not given),102% (inactive),108% (inactive),18% (inactive),89.8%,108%,-2.6% (inactive),-0.48% (inactive)
CN=C(Nc1ccc2c(c1)OCO2)SC1CC(=O)N(c2ccccc2)C1=O (stereo not given),78.3% (inactive),82.3% (inactive),-0.04% (inactive),82.3%,82.3%,-4.93% (inactive),-0.79% (inactive)
COc1ccc(NC(=O)COc2ccccc2)c(OC)c1,111% (inactive),104% (inactive),23.1% (inactive),81%,104%,-5.6% (inactive),0.16% (inactive)
CC(=O)c1cc(-c2ccccc2)n(CC(=O)N2CCN(C3CCCC3)CC2)c1C,98.7% (inactive),80.5% (inactive),-0.095% (inactive),80.6%,80.5%,-5.58% (inactive),0.95% (inactive)
CCc1ccc(CCC(=O)Nc2ccc(C)c(C)c2)o1,102% (inactive),95.1% (inactive),7.16% (inactive),87.9%,95.1%,-8.4% (inactive),-3.65% (inactive)
COc1nc2ccc(C)cc2cc1-c1noc(-c2cccnc2)n1,103% (inactive),104% (inactive),11.8% (inactive),91.9%,104%,-2.37% (inactive),-2.54% (inactive)
Fc1c(F)c(F)c(CSc2nc3ccccc3[nH]2)c(F)c1F,105% (inactive),95.8% (inactive),11.8% (inactive),84%,95.8%,0.65% (inactive),3.02% (inactive)
COc1ccc(OC)c(Nc2ncnc3c2cnn3-c2ccccc2)c1,99.3% (inactive),90.5% (inactive),1.97% (inactive),88.5%,90.5%,-4.67% (inactive),-5.87% (inactive)
CCSc1nc(-c2ccc(OC)cc2)ccc1C#N,65.8% (inactive),66.5% (inactive),-19.8% (inactive),86.3%,66.5%,-1.69% (inactive),-1.27% (inactive)
CCOC(=O)N1CCN(C(=O)C(NS(=O)(=O)c2cccc3nsnc23)c2ccccc2)CC1 (stereo not given),100% (inactive),94.2% (inactive),-6.95% (inactive),101%,94.2%,-3.38% (inactive),-0.63% (inactive)
CC(C)Cc1nc2oc3c(N4CCN(CCO)CC4)ncnc3c2c2c1CCCC2,52.4% (inactive),42.6% (active),-12.1% (inactive),54.7%,42.6%,-0.26% (inactive),-6.33% (inactive)
COc1ccc(S(=O)(=O)Nc2ccc3c(c2)OCO3)cc1Cl,12.9% (active),87.3% (inactive),5.36% (inactive),82%,87.3%,-6.67% (inactive),12.1% (inactive)
CCOc1ccccc1NC(=O)CCSc1nc2n[nH]c(C)c2c(=N)n1-c1ccccc1Cl,39.2% (inactive),16.9% (active),0.49% (inactive),16.4%,16.9%,-3.03% (inactive),-3.5% (inactive)
COc1ccccc1CN(Cc1nc2ccccc2c(=O)[nH]1)C(=O)Nc1ccccc1,89.4% (inactive),86.6% (inactive),-3.29% (inactive),89.9%,86.6%,-4.61% (inactive),-4.13% (inactive)
COCCn1cc(C(=O)NCCCN2CCC(C)CC2)c2c3ccccc3n(C)c2c1=O,90.7% (inactive),88.8% (inactive),2.62% (inactive),86.2%,88.8%,-5.97% (inactive),1.11% (inactive)
O=C(c1cccnc1)N1CCN(Cc2ccc3c(c2)OCO3)CC1,89.6% (inactive),95.8% (inactive),14.4% (inactive),81.4%,95.8%,-7.73% (inactive),1.75% (inactive)
CCCOc1ccc(C2C(C(=O)c3ccc(C)o3)=C(O)C(=O)N2Cc2cccnc2)cc1 (stereo not given),110% (inactive),97.8% (inactive),3.76% (inactive),94%,97.8%,-5.79% (inactive),1.75% (inactive)
Cc1ccc(S(=O)(=O)N2CCCC2)cc1S(=O)(=O)N1CCCC1,90.9% (inactive),98.6% (inactive),5.92% (inactive),92.7%,98.6%,-3.25% (inactive),2.54% (inactive)

Structure (SMILES),viability [1],viability [2],differential viability (reversal) ([3]; H69AR cells + 2 uM doxorubicin),"viability [3, 6]","viability [3, 7]",inhibition [4],inhibition [5]
COC(=O)C1=C(CSCc2ccco2)NC(=O)NC1c1cc(C)ccc1C (stereo not given),98.4% (inactive),82.5% (inactive),-9.46% (inactive),92%,82.5%,-1.47% (inactive),-1.43% (inactive)
O=C(NCC1CCCO1)c1cccc(N2CCCC2=O)c1 (stereo not given),90% (inactive),90.2% (inactive),-0.795% (inactive),91%,90.2%,-5.47% (inactive),1.9% (inactive)
CSc1ccccc1NC(=O)c1noc2c1CCC2,77.8% (inactive),90.2% (inactive),1.63% (inactive),88.5%,90.2%,-3.38% (inactive),-3.49% (inactive)
CCOc1ccccc1C(=O)NCc1ccc2c(c1)OCO2,88.2% (inactive),67.4% (inactive),-20.6% (inactive),88.1%,67.4%,-7.73% (inactive),3.02% (inactive)
O=C(c1cc(-c2cccs2)on1)N1CCc2ccccc2C1,103% (inactive),104% (inactive),21.8% (inactive),81.8%,104%,-2.24% (inactive),-0.48% (inactive)
CCn1cnc2cc(NCc3cccc(OC)c3O)ccc21,99.3% (inactive),92.3% (inactive),5.97% (inactive),86.3%,92.3%,-4.47% (inactive),0.32% (inactive)
CN1CCN(C(=O)CN(Cc2ccc(Cl)cc2)S(C)(=O)=O)CC1,93.3% (inactive),94.5% (inactive),-1.31% (inactive),95.8%,94.5%,-1.45% (inactive),4.44% (inactive)
O=C(c1ccco1)N1CCN(CC(=O)N(C2CCCCC2)C2CCS(=O)(=O)C2)CC1 (stereo not given),94% (inactive),93.5% (inactive),-4.1% (inactive),97.6%,93.5%,-4.81% (inactive),-3.17% (inactive)
COc1ccccc1N(CN1CCCC1=O)C(=O)c1c(F)cccc1Cl,95% (inactive),97.5% (inactive),-0.095% (inactive),97.6%,97.5%,-5.2% (inactive),-0.32% (inactive)
Cc1ccnc(NS(=O)(=O)c2ccc(N=CC3=C(O)CC(C)(C)CC3=O)cc2)n1,102% (inactive),97.1% (inactive),-0.37% (inactive),97.5%,97.1%,0.92% (inactive),-5.4% (inactive)
CCOC(=O)CSc1nnc(CNC(=O)c2ccc(OC)c(OC)c2)n1C,107% (inactive),95.7% (inactive),-2.17% (inactive),97.8%,95.7%,-1.82% (inactive),-2.54% (inactive)
Cc1cc(NC(=O)CCC(=O)N(CC2CCCO2)C(C(=O)NC2CCCC2)c2ccccc2C)no1 (stereo not given),86.4% (inactive),96.7% (inactive),13.5% (inactive),83.2%,96.7%,-2.11% (inactive),5.4% (inactive)
O=C(O)CCc1ccc(-c2cccs2)n1NC(=O)c1ccco1,105% (inactive),96.8% (inactive),8.25% (inactive),88.5%,96.8%,0.39% (inactive),9.05% (inactive)
Cc1ccccc1NC(=O)c1ccc(NC(=O)c2ccco2)cc1,102% (inactive),80.7% (inactive),1.25% (inactive),79.4%,80.7%,-6.84% (inactive),-4.6% (inactive)
COC(=O)Cc1[nH]nc2c1C(C1C=CCCC1)C(C#N)=C(N)O2 (stereo not given),49.3% (inactive),95.8% (inactive),7.65% (inactive),88.2%,95.8%,-4.21% (inactive),3.33% (inactive)
COc1cc2c(cc1OC)CN(C(=O)COc1ccc(C#N)cc1)CC2,93% (inactive),84.8% (inactive),-12% (inactive),96.8%,84.8%,0.52% (inactive),-4.44% (inactive)
Cc1cc(NC(=O)c2cc(-c3ccco3)on2)n(-c2ccccc2)n1,80.7% (inactive),106% (inactive),13% (inactive),92.6%,106%,-2.5% (inactive),1.9% (inactive)
Nc1nc2ccccc2n1/N=C/c1ccc(Br)cc1,72.4% (inactive),86.8% (inactive),4.02% (inactive),82.8%,86.8%,-3.95% (inactive),8.57% (inactive)
COc1ccc(C(=O)N2CCN(C(=O)c3ccco3)CC2)cc1OC,87.2% (inactive),95.9% (inactive),4.87% (inactive),91.1%,95.9%,-5.73% (inactive),0.32% (inactive)
O=C(NC1CCCCC1)C1CCCN1C(=O)NCc1ccccc1 (stereo not given),101% (inactive),102% (inactive),-1.87% (inactive),104%,102%,-4.93% (inactive),-3.17% (inactive)
